ChEMBL document CHEMBL4007408, “Identification of Novel Triazole-Based Nicotinamide Phosphoribosyltransferase (NAMPT) Inhibitors Endowed with Antiproliferative and Antiinflammatory Activity” (J Med Chem, 2017)
Activity calls are given as the source filed them. No cut-off for these calls is given here.

Tests used:
[1] = Drug metabolism in human liver microsomes assessed as mixed function oxidase mediated compound cleavage by measuring compound remaining after 60 mins in presence of NADPH-regenerating system by LC-UV analysis; format: ADME; conditions: read-out: Stability
Outline: (§1)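 Substrate at 50 μM final, with rat or human liver microsomes at 1.0 mg/ml protein, in 50 mM Tris-HCl pH 7.4. Mix held 3.3 mM MgCl2, 1% acetonitrile and an NADPH-regenerating system (1.3 mM β-NADP, 3.3 mM glucose 6-phosphate, 0.4 U/ml G6PDH). Shaken 60 min at 37 °C, stopped with ice-cold acetonitrile. LC-UV gave % residual substrate versus a no-microsome control, mean of two replicates.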

[2] = tested on: Liver; experiment: Drug metabolism in Wistar Han rat liver microsomes assessed as compound hydrolysis by measuring 8-(4-(pyridin-3-yl)-1H-1,2,3-triazol-1-yl)octanoic acid formation after 60 mins by LC-ESI-MS analysis; format: ADME, microsome
Outline: (§2)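 Hydrolytic metabolites were identified by LC-ESI-MSn after 60 min at 37 °C. Incubations used 50 μM substrate with rat or human liver microsomes (1.0 mg/ml) in 50 mM Tris-HCl pH 7.4, 3.3 mM MgCl2 and 1% acetonitrile. Samples without the NADPH-regenerating system were also run, and residual substrate in them was measured.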

[3] = tested on: Liver; experiment: Drug metabolism in human liver microsomes assessed as compound hydrolysis by measuring 2-aminobiphenyl formation after 60 mins by LC-ESI-MS analysis; format: ADME, microsome; conditions: 1 h; outline: as §2
[4] = Drug metabolism in Wistar Han rat liver microsomes assessed as mixed function oxidase mediated compound cleavage by measuring compound remaining after 60 mins in presence of NADPH-regenerating system by LC-UV analysis; format: ADME; conditions: read-out: Stability; outline: as §1
[5] = tested on: Liver; experiment: Drug metabolism in Wistar Han rat liver microsomes assessed as compound hydrolysis by measuring 2-aminobiphenyl formation after 60 mins by LC-ESI-MS analysis; format: ADME, microsome; conditions: 1 h; outline: as §2
[6] = tested on: Liver; experiment: Drug metabolism in human liver microsomes assessed as compound hydrolysis by measuring 8-(4-(pyridin-3-yl)-1H-1,2,3-triazol-1-yl)octanoic acid formation after 60 mins by LC-ESI-MS analysis; format: ADME, microsome; outline: as §2
[7] = tested on: Liver; experiment: Drug metabolism in Wistar Han rat liver microsomes assessed as aromatic hydroxylation of biphenyl moiety by LC-ESI-MS or LC-UV analysis; format: ADME, microsome
Outline: (§3)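 Metabolites were characterized by LC-ESI-MSn on supernatants of 60 min, 37 °C incubations. Each used 50 μM substrate with rat or human liver microsomes (1.0 mg/ml protein) in 50 mM Tris-HCl pH 7.4 with 3.3 mM MgCl2, 1% acetonitrile and an NADPH-regenerating system. Reactions were quenched with cold acetonitrile and centrifuged.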

[8] = tested on: Liver; experiment: Drug metabolism in human liver microsomes assessed as aliphatic hydroxylation of paraffin linkers by LC-ESI-MS or LC-UV analysis; format: ADME, microsome; outline: as §3
[9] = tested on: Liver; experiment: Stability in human liver microsomes assessed as mixed function oxidase mediated compound cleavage after 60 mins in presence of NADPH-regenerating system by LC-UV analysis; format: ADME, microsome; conditions: 1 h; outline: as §1
[10] = tested on: Liver; experiment: Drug metabolism in Wistar Han rat liver microsomes assessed as oxidative N-dealkylation by LC-ESI-MS or LC-UV analysis; format: ADME, microsome; outline: as §3
[11] = tested on: Liver; experiment: Drug metabolism in Wistar Han rat liver microsomes assessed as aliphatic hydroxylation of paraffin linkers by LC-ESI-MS or LC-UV analysis; format: ADME, microsome; outline: as §3
[12] = tested on: Liver; experiment: Drug metabolism in human liver microsomes assessed as aromatic hydroxylation of biphenyl moiety by LC-ESI-MS or LC-UV analysis; format: ADME, microsome; outline: as §3
[13] = Stability in Wistar Han rat liver microsomes assessed as mixed function oxidase mediated compound cleavage after 60 mins in presence of NADPH-regenerating system by LC-UV analysis; format: ADME; conditions: 1 h; outline: as §1
[14] = target: Nicotinamide phosphoribosyltransferase (Mus musculus, UniProt Q99KQ4); experiment: Inhibition of recombinant mouse NAMPT expressed in bacterial expression system using nicotinamide as substrate after 1 hr by fluorescence based NMNAT-3 enzyme coupled assay; conditions: read-out: IC50
[15] = tested on: Liver; experiment: Drug metabolism in human liver microsomes assessed as oxidative N-dealkylation by LC-ESI-MS or LC-UV analysis; format: ADME, microsome; outline: as §3
[16] = tested on: Liver; experiment: Stability in Wistar Han rat liver microsomes after 60 mins by LC-ESI-MS analysis; format: ADME, microsome; conditions: 1 h
[17] = target: Nicotinamide phosphoribosyltransferase (Homo sapiens, UniProt P43490); experiment: Inhibition of NAMPT in human Jurkat T cells assessed as reduction in NAD levels; format: cell-based
[18] = tested on: SH-SY5Y; experiment: Cytotoxicity against human SH-SY5Y cells assessed as reduction in cell viability after 56 hrs by MTT assay; format: functional, cell-based; conditions: Homo sapiens, SH-SY5Y, 56 h; read-out: EC50
[19] = tested on: Liver; experiment: Stability in human liver microsomes after 60 mins by LC-ESI-MS analysis; format: ADME, microsome; conditions: 1 h
[20] = tested on: Mus musculus; experiment: In vivo inhibition of NAMPT in DNBS-induced BALB/c mouse colitis model assessed as reduction in hemorrhagic ulcerations at 20 mg/kg, ip bid administered for 3 days post DNBS challenge; format: functional, organism-based
[21] = tested on: Liver; experiment: Drug metabolism in Wistar Han rat liver microsomes assessed as pyridine N-oxidation after 60 mins in presence of NADPH-regenerating system by LC-UV analysis; format: ADME, microsome; conditions: 1 h; outline: as §3
[22] = Volume of distribution in athymic Nu/Nu Harlan mouse at 10 mg/kg, iv administered as single dose up to 24 hrs by LC-ESI-MS analysis; format: ADME, organism-based; conditions: in vivo
[23] = tested on: Fibrosarcoma cell; experiment: Antitumor activity against mouse fibrosarcoma cells allografted in athymic nu/nu Harlan mouse
[24] = tested on: Mus musculus; experiment: Toxicity in athymic nu/nu Harlan mouse xenografted with human A2780 cells assessed as body weight loss at 10 mg/kg, ip bid administered for 8 consecutive days measured through out study; format: organism-based; conditions: in vivo
[25] = Half life in athymic Nu/Nu Harlan mouse at 10 mg/kg, iv administered as single dose up to 24 hrs by LC-ESI-MS analysis; format: ADME, organism-based; conditions: in vivo
[26] = tested on: Mus musculus; experiment: Antiinflammatory activity of DSS-induced […] mouse colitis model assessed as disease activity index at 20 mg/kg administered daily for 7 days post DSS challenge (reference value: 6); format: functional
[27] = tested on: Mus musculus; experiment: Antiinflammatory activity of DSS-induced […] mouse colitis model assessed as reduction in loss of body weight at 20 mg/kg administered daily for 7 days post DSS challenge; format: functional, organism-based
[28] = Drug metabolism in human liver microsomes assessed as mixed function oxidase mediated compound degradation after 60 mins in presence of NADPH-regenerating system by LC-UV analysis; format: ADME; conditions: 1 h; outline: as §1
[29] = tested on: Mus musculus; experiment: Downregulation of NAMPT expression in DNBS-induced BALB/c mouse colitis model at 20 mg/kg, ip bid administered for 3 days post DNBS challenge by Western blot analysis; format: functional, organism-based
[30] = tested on: Mus musculus; experiment: In vivo inhibition of NAMPT in DNBS-induced BALB/c mouse colitis model assessed as reduction in loss of body weight at 20 mg/kg, ip bid administered for 3 days post DNBS challenge; format: functional, organism-based
[31] = tested on: A2780; experiment: Cytotoxicity against human A2780 cells assessed as reduction in cell viability; format: functional, cell-based
[32] = tested on: A2780; experiment: Antitumor activity against human A2780 cells xenografted in athymic nu/nu Harlan mouse assessed as reduction in tumor growth at 10 mg/kg, ip bid administered for 8 consecutive days; format: functional, organism-based
[33] = tested on: Mus musculus; experiment: Antiinflammatory activity of DSS-induced […] mouse colitis model assessed as reversion of changes in colon length at 20 mg/kg administered daily for 7 days post DSS challenge; format: functional, organism-based
[34] = Drug metabolism in Wistar Han rat liver microsomes assessed as mixed function oxidase mediated compound degradation after 60 mins in presence of NADPH-regenerating system by LC-UV analysis; format: ADME; conditions: 1 h; outline: as §1
[35] = tested on: Mammary cancer cell; experiment: Antitumor activity against mouse mammary cancer cells allografted in athymic nu/nu Harlan mouse
[36] = tested on: Mus musculus; experiment: In vivo inhibition of NAMPT in DNBS-induced BALB/c mouse colitis model assessed as reduction in mucosal congestion at 20 mg/kg, ip bid administered for 3 days post DNBS challenge; format: functional, organism-based
[37] = Clearance in athymic Nu/Nu Harlan mouse at 10 mg/kg, iv administered as single dose up to 24 hrs by LC-ESI-MS analysis; format: ADME, organism-based; conditions: in vivo
[38] = tested on: Mus musculus; experiment: In vivo inhibition of NAMPT in DNBS-induced BALB/c mouse colitis model assessed as reduction in neutrophil infiltration by measuring myeloperoxidase levels at 20 mg/kg, ip bid administered for 3 days post DNBS challenge by ELISA; format: functional, organism-based
[39] = tested on: Liver; experiment: Drug metabolism in human liver microsomes assessed as pyridine N-oxidation after 60 mins in presence of NADPH-regenerating system by LC-UV analysis; format: ADME, microsome; conditions: 1 h; outline: as §3
[40] = Apparent aqueous solubility of the compound; format: physicochemical; conditions: buffer
Outline: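 Kinetic solubility was measured by filtration. Compound from a 10 mM DMSO stock was diluted in PBS pH 7.4 to nominal 500 and 200 μM, shaken 90 min at room temperature and filtered. Filtrate was diluted 4:1 with acetonitrile and absorbance read at 260/280 nm. Concentration came from a calibration curve (3.13–500 μM in 80:20 PBS/acetonitrile, 5% DMSO; r2 >0.85) × 1.25. Run in duplicate.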

[41] = AUC in athymic Nu/Nu Harlan mouse at 10 mg/kg, iv administered as single dose up to 24 hrs by LC-ESI-MS analysis; format: ADME, organism-based; set-up: time < 24 hr, dose 10 mg/kg, route intravenous; conditions: in vivo
[42] = tested on: Mus musculus; experiment: In vivo inhibition of NAMPT in DNBS-induced BALB/c mouse colitis model assessed as reduction in erosion at 20 mg/kg, ip bid administered for 3 days post DNBS challenge; format: functional, organism-based
[43] = tested on: Mus musculus; experiment: Antiinflammatory activity of DSS-induced […] mouse colitis model assessed as reduction in neutrophil infiltration by measuring myeloperoxidase levels at 20 mg/kg administered daily for 7 days post DSS challenge by ELISA; format: functional, organism-based
[44] = tested on: Mus musculus; experiment: Drug metabolism in athymic Nu/Nu Harlan mouse blood assessed as N-oxide metabolite formation at 10 mg/kg, iv administered as single dose up to 24 hrs by LC-ESI-MS analysis; format: ADME, organism-based; conditions: in vivo
[45] = tested on: Mus musculus; experiment: Antiinflammatory activity of DSS-induced […] mouse colitis model assessed as improved general condition at 20 mg/kg administered daily for 7 days post DSS challenge; format: functional, organism-based

Sequence of Nicotinamide phosphoribosyltransferase (Mus musculus, UniProt Q99KQ4) (Q99KQ4 whole entry): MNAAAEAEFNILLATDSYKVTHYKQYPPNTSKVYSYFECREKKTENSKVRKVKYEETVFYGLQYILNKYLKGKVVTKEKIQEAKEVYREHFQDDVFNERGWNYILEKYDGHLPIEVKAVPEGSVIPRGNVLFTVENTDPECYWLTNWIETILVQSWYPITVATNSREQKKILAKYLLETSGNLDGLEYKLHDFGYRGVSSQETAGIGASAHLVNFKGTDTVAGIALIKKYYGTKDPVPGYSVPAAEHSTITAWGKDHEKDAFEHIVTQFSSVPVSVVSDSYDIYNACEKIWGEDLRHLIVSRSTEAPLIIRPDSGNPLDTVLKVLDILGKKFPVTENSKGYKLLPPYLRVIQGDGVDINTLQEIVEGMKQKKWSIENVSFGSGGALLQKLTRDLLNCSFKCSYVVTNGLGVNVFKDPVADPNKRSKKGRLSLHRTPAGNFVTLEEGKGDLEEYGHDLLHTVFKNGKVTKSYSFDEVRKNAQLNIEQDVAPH
Sequence of Nicotinamide phosphoribosyltransferase (Homo sapiens, UniProt P43490) (P43490 whole entry): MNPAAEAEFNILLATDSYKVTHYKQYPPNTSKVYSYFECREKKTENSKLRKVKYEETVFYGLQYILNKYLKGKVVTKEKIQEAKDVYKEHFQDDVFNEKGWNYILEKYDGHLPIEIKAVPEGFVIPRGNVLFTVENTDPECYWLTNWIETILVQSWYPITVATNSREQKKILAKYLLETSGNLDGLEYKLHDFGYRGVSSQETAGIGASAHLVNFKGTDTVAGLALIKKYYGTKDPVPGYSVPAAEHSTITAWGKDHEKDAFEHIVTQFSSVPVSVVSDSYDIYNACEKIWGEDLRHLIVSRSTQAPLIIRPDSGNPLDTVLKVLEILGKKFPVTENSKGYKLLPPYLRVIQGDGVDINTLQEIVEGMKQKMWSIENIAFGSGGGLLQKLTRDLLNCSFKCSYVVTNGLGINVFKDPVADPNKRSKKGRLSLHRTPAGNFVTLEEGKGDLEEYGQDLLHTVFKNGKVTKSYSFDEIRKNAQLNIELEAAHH

remaining at 1 h [1] | remaining at 1 h [4] | Stability [9] | Stability [13] | IC50 [14] | Stability [16] | IC50 [17] | Stability [19] | Drug metabolism [21] | Vd [22] | half-life [25] | SMILES | EC50 [18] | inhibition [20] | Activity [23] | Activity [24] | inhibition [29] | inhibition [30] | IC50 [31] | inhibition [32] | Activity [35] | other results
45% | 26% | – | – | – | – | – | – | – | – | – | O=C(CCCCCCCn1cc(-c2cccnc2)nn1)Nc1ccccc1-c1ccccc1 | – | – | – | – | – | – | – | – | – | Drug metabolism [2]: Metabolite_Detected; Drug metabolism [3]: Metabolite_Detected; Drug metabolism [5]: Metabolite_Detected; Drug metabolism [6]: Metabolite_Detected
88% | 45% | Stable | Stable | 3.1 nM | Stable | 4.9 nM | Stable | – | – | – | O=C(NCCCCCCCn1cc(-c2cccnc2)nn1)c1ccccc1-c1ccccc1 | 5.8 nM | – | – | – | – | – | – | – | – | Drug metabolism [7]: Metabolite_Detected; Drug metabolism [8]: Metabolite_Detected; Drug metabolism [10]: Metabolite_Detected; Drug metabolism [11]: Metabolite_Detected; Drug metabolism [12]: Metabolite_Detected; Drug metabolism [15]: Metabolite_Detected
49% | 31% | – | – | 3.8 nM | Stable | 6.7 nM | Stable | Metabolite_Detected | 31.8 L/kg | 1.89 h | c1ccc(-c2ccccc2OCCCCCCn2cc(-c3cccnc3)nn2)cc1 | 5.2 nM | Active | Active | Non-Toxic | Active | Active | 3 nM | Active | Active | Activity_index [26]: 2.5; Activity [27]: Active; Drug metabolism [28]: Metabolite_Detected; Activity [33]: Active; Drug metabolism [34]: Metabolite_Detected; inhibition [36]: Active; clearance [37]: 194 mL/min/kg; inhibition [38]: Active; Drug metabolism [39]: Metabolite_Detected; solubility [40]: Insoluble; AUC at 24 h [41]: 859 ng·h/mL; inhibition [42]: Active; Activity [43]: Active; Drug metabolism [44]: Metabolite_Notdetected; Activity [45]: Active
92% | 62% | Stable | Stable | 4.9 nM | Stable | – | Stable | Metabolite_Detected | 0.8 L/kg | 0.37 h | O=C(/C=C/c1cccnc1)NCCCCC1CCN(C(=O)c2ccccc2)CC1 [DAPORINAD] | 3.4 nM | Active | Active | Non-Toxic | Active | Active | 4.2 nM | Active | Active | inhibition [36]: Active; clearance [37]: 22.8 mL/min/kg; inhibition [38]: Active; Drug metabolism [39]: Metabolite_Detected; solubility [40]: Soluble; AUC at 24 h [41]: 6470 ng·h/mL; inhibition [42]: Active; Drug metabolism [44]: Metabolite_Detected
